How the values were obtained:
[1] = Therapeutic index, ratio of CC50 for HEK293T cells to IC50 for HIV-1 sub-type-C MJ4 infected in HEK293T cells; format: toxicity, cell-based; settings: human, read-out: Ratio CC50/IC50
Summary of the method: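 HEK293T cells (2 × 10⁴/well) with HSA-formulated compound (5:1 molar), 3-fold dilutions, 48 h at 37 °C. […] IC50 from luciferase after single-cycle infection with HIV-like particles carrying MJ4 subtype C RT/IN, over the noncytotoxic range.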

[2] = Prodrug conversion in C57BL/6 mouse plasma assessed as Tmax of TFV metabolite at 10 mg/kg, po measured for 24 hrs by LC-MS/MS analysis; format: ADME, organism-based; settings: in vivo
Summary of the method: (§1)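 Male C57BL/6 mice (8–12 weeks, 20–30 g) got a single gavage of 10 mg/kg in 10% EtOH/90% olive oil, n = 3 per time point with sparse sampling. Retro-orbital blood was taken at 0.25–24 h and plasma spun off. Prodrug and TFV were measured by LC–MS/MS.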

[3] = Prodrug conversion in C57BL/6 mouse liver assessed as Tmax of TFV metabolite at 10 mg/kg, po measured for 24 hrs by LC-MS/MS analysis; format: ADME, organism-based; settings: in vivo
Summary of the method: (§2)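 After a single 10 mg/kg gavage (10% EtOH/90% olive oil) in male C57BL/6 mice, liver, kidney and brain were collected at 1, 4 and 24 h (n = 3 per time point). Tissues were rinsed in ice-cold saline and homogenized in ice-cold PBS pH 7.4 (3× weight for brain, 5× for liver and kidney). Prodrug and TFV were measured by LC–MS/MS; AUC0–24h by the linear trapezoidal rule.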

[4] = Prodrug conversion in C57BL/6 mouse liver assessed as AUC (0 to 24 hrs) of TFV metabolite at 10 mg/kg, po measured for 24 hrs by LC-MS/MS analysis; format: ADME, organism-based; settings: in vivo; summary of the method: as §2
[5] = Clearance in C57BL/6 mouse plasma at 10 mg/kg, po measured for 24 hrs by LC-MS/MS analysis; format: ADME, organism-based; settings: in vivo; summary of the method: as §1
[6] = Prodrug conversion in C57BL/6 mouse kidney assessed as Cmax of TFV metabolite at 10 mg/kg, po measured for 24 hrs by LC-MS/MS analysis; format: ADME, organism-based; settings: in vivo; summary of the method: as §2
[7] = Tmax in C57BL/6 mouse kidney at 10 mg/kg, po measured for 24 hrs by LC-MS/MS analysis; format: ADME, organism-based; summary of the method: as §2
[8] = Ratio of AUC (0 to 24 hrs) of prodrug to TFV metabolite in C57BL/6 mouse liver at 10 mg/kg, po measured for 24 hrs by LC-MS/MS analysis; format: ADME, organism-based; settings: in vivo; summary of the method: as §2
[9] = Ratio of AUC (0 to 24 hrs) of prodrug to TFV metabolite in C57BL/6 mouse kidney at 10 mg/kg, po measured for 24 hrs by LC-MS/MS analysis; format: ADME, organism-based; settings: in vivo; summary of the method: as §2
[10] = Prodrug conversion in C57BL/6 mouse liver assessed as Cmax of TFV metabolite at 10 mg/kg, po measured for 24 hrs by LC-MS/MS analysis; format: ADME, organism-based; settings: in vivo; summary of the method: as §2
[11] = Prodrug conversion in C57BL/6 mouse plasma assessed as AUC (0 to 24 hrs) of TFV metabolite at 10 mg/kg, po measured for 24 hrs by LC-MS/MS analysis; format: ADME, organism-based; settings: in vivo; summary of the method: as §1
[12] = Tmax in C57BL/6 mouse brain at 10 mg/kg, po measured for 24 hrs by LC-MS/MS analysis; format: ADME, organism-based; summary of the method: as §2
[13] = Prodrug conversion in C57BL/6 mouse kidney assessed as Tmax of TFV metabolite at 10 mg/kg, po measured for 24 hrs by LC-MS/MS analysis; format: ADME, organism-based; settings: in vivo; summary of the method: as §2
[14] = Prodrug conversion in C57BL/6 mouse kidney assessed as AUC (0 to 24 hrs) of TFV metabolite at 10 mg/kg, po measured for 24 hrs by LC-MS/MS analysis; format: ADME, organism-based; settings: in vivo; summary of the method: as §2
[15] = Clearance in C57BL/6 mouse plasma at 3 mg/kg, iv measured for 8 hrs by LC-MS/MS analysis; format: ADME, organism-based; settings: in vivo
Summary of the method: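 Male C57BL/6 mice got a single 3 mg/kg i.v. dose in 10% PEG-300, 10% Solutol HS-15 and 80% saline, n = 3 per time point. Retro-orbital blood was taken at 0.1–8 h and plasma prodrug measured by LC–MS/MS. AUC0–8h used the trapezoidal rule; Cl = Dose/AUC0–8h.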

[16] = Stability in human liver microsomes assessed as compound remaining at 3 uM pretreated for 5 mins followed by NADPH addition measured upto 120 mins by LC-MS/MS analysis; format: ADME, Microsome; settings: 2.083 h, time < 125 min
Summary of the method: (§3)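 Human liver microsomes (1 mg/mL) in 100 mM potassium phosphate were preincubated with 3 µM test compound (final) at 37 °C for 5 min, then started with NADPH. Duplicate aliquots at 0, 15, 30, 60 and 120 min were quenched in cold MeOH with internal standard and analysed by LC–MS/MS. Values were normalized to 0 min; a no-NADPH control was read at 120 min.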

[17] = Ratio of AUC (0 to 24 hrs) of prodrug to TFV metabolite in C57BL/6 mouse plasma at 10 mg/kg, po measured for 24 hrs by LC-MS/MS analysis; format: ADME, organism-based; settings: in vivo; summary of the method: as §1
[18] = Prodrug conversion in C57BL/6 mouse plasma assessed as Cmax of TFV metabolite at 10 mg/kg, po measured for 24 hrs by LC-MS/MS analysis; format: ADME, organism-based; settings: in vivo; summary of the method: as §1
[19] = Metabolic stability in human liver microsomes assessed as half life; format: ADME, Microsome; summary of the method: as §3
[20] = Half life in C57BL/6 mouse plasma at 10 mg/kg, po measured for 24 hrs by LC-MS/MS analysis; format: ADME, organism-based; settings: in vivo; summary of the method: as §1
[21] = Tmax in C57BL/6 mouse liver at 10 mg/kg, po measured for 24 hrs by LC-MS/MS analysis; format: ADME, organism-based; summary of the method: as §2
[22] = Volume of distribution in C57BL/6 mouse plasma at 10 mg/kg, po measured for 24 hrs by LC-MS/MS analysis; format: ADME, organism-based; settings: in vivo; summary of the method: as §1

## CCCCCCCCCCCCCCCCOCCCOP(=O)(O)CO[C@H](C)Cn1cnc2c(N)ncnc21 [TENOFOVIR EXALIDEX]
[1]
  selectivity ratio: 5420

## C[C@H](Cn1cnc2c(N)ncnc21)OCP(=O)(O)OCCCSCCCCCCCCCCCCc1ccccc1
[1]
  selectivity ratio: > 12500

## C[C@H](Cn1cnc2c(N)ncnc21)OCP(=O)(O)OCCCSCCCCCCCCCCC#Cc1ccc(F)cc1
[1]
  selectivity ratio: > 10000

## C[C@H](Cn1cnc2c(N)ncnc21)OCP(=O)(O)OCCCSCCCCCCCCCCCCc1ccc(F)cc1.N
[2]
  Tmax: 4 h
[3]
  Tmax: 24 h
[4]
  AUC: 72500 ng·h/mL
[5]
  CL: 134 mL/min/kg
[6]
  Cmax: 1420 ng/mL
[7]
  Tmax: 4 h
[8]
  Ratio: 0.877
[9]
  Ratio: 0.322
[10]
  Cmax: 3980 ng/mL
[11]
  AUC: 635 ng·h/mL
[12]
  Tmax: 4 h
[13]
  Tmax: 24 h
[14]
  AUC: 23800 ng·h/mL
[1]
  selectivity ratio: > 11100
[15]
  CL: 134 mL/min/kg

## CCCCCCCCCCCCCCCCCSCCOP(=O)(O)CO[C@H](C)Cn1cnc2c(N)ncnc21
[1]
  selectivity ratio: 7150

## C[C@H](Cn1cnc2c(N)ncnc21)OCP(=O)(O)OCCCSCCCCCCCCCCCOc1ccc(F)cc1.N
[16]
  Stability: 85%
[1]
  selectivity ratio: 6250

## CCCCCCCCCCCCCCCCSCCCOP(=O)(O)CO[C@H](C)Cn1cnc2c(N)ncnc21.N
[2]
  Tmax: 4 h
[3]
  Tmax: 4 h
[4]
  AUC: 29100 ng·h/mL
[5]
  CL: 147 mL/min/kg
[6]
  Cmax: 695 ng/mL
[17]
  Ratio: 0.333
[8]
  Ratio: 0.222
[18]
  Cmax: 39.4 ng/mL
[10]
  Cmax: 1440 ng/mL
[11]
  AUC: 657 ng·h/mL
[13]
  Tmax: 4 h
[14]
  AUC: 14600 ng·h/mL
[1]
  selectivity ratio: 4980
[15]
  CL: 147 mL/min/kg

## CC(C)[Si](C#CCCCCCCCCCCCSCCCOP(=O)(O)CO[C@H](C)Cn1cnc2c(N)ncnc21)(C(C)C)C(C)C
[1]
  selectivity ratio: 224

## CCCCCCCSCCCCCCCCCCCCOP(=O)(O)CO[C@H](C)Cn1cnc2c(N)ncnc21
[1]
  selectivity ratio: > 296

## CCCCCCCCCCSCCCCCCCCCOP(=O)(O)CO[C@H](C)Cn1cnc2c(N)ncnc21
[1]
  selectivity ratio: > 1720

## CCCCCCCCCCCCSCCCOP(=O)(O)CO[C@H](C)Cn1cnc2c(N)ncnc21
[1]
  selectivity ratio: > 532

## C[C@H](Cn1cnc2c(N)ncnc21)OCP(=O)(O)OCCCSCCCCCCCCCCC#CC1CCCCC1
[1]
  selectivity ratio: > 7580

## C[C@H](Cn1cnc2c(N)ncnc21)OCP(=O)(O)OCCCSCCCCCCCCCCCCC#C[Si](C)(C)C
[1]
  selectivity ratio: > 4170

## CCCCCCCCCCCCCCSCCCOP(=O)(O)CO[C@H](C)Cn1cnc2c(N)ncnc21
[1]
  selectivity ratio: > 16700

## COC(=O)CCCCCCCCCCCCCCCSCCCOP(=O)(O)CO[C@H](C)Cn1cnc2c(N)ncnc21
[1]
  selectivity ratio: > 70

## C[C@H](Cn1cnc2c(N)ncnc21)OCP(=O)(O)OCCCOCCCCCCCCCCCCCCCC(F)(F)F.N
[19]
  half-life: 2 h

## C#CCCCCCCCCCCCCCCSCCCOP(=O)(O)CO[C@H](C)Cn1cnc2c(N)ncnc21
[1]
  selectivity ratio: > 3570

## CCCCCCCCCCCCCSCCCCCCOP(=O)(O)CO[C@H](C)Cn1cnc2c(N)ncnc21
[1]
  selectivity ratio: > 1370

## CCCCSCCCCCCCCCCCCCCCOP(=O)(O)CO[C@H](C)Cn1cnc2c(N)ncnc21
[1]
  selectivity ratio: > 331

## C[C@H](Cn1cnc2c(N)ncnc21)OCP(=O)(O)OCCCSCCCCCCCCCCCCCCC(C)(C)C
[1]
  selectivity ratio: 138

## C[C@H](Cn1cnc2c(N)ncnc21)OCP(=O)(O)OCCCSCCCCCCCCCCCCC1CCCCC1.N
[2]
  Tmax: 4 h
[3]
  Tmax: 24 h
[4]
  AUC: 66600 ng·h/mL
[5]
  CL: 85.8 mL/min/kg
[7]
  Tmax: 4 h
[20]
  t1/2: 3.07 h
[17]
  Ratio: 1.44
[8]
  Ratio: 0.411
[21]
  Tmax: 4 h
[9]
  Ratio: 0.488
[18]
  Cmax: 47.8 ng/mL
[10]
  Cmax: 3900 ng/mL
[11]
  AUC: 740 ng·h/mL
[22]
  Vd: 228 L/kg
[13]
  Tmax: 24 h
[14]
  AUC: 22100 ng·h/mL
[1]
  selectivity ratio: > 2000
[15]
  CL: 85.8 mL/min/kg

## C[C@H](Cn1cnc2c(N)ncnc21)OCP(=O)(O)OCCCSCCCCCCCCCCCOC1CCCCC1
[1]
  selectivity ratio: > 542

## C[C@H](Cn1cnc2c(N)ncnc21)OCP(=O)(O)OCCCSCCCCCCCCCCC#Cc1ccccc1
[1]
  selectivity ratio: > 12500

## C[C@H](Cn1cnc2c(N)ncnc21)OCP(=O)(O)OCCCSCCCCCCCCCCCSc1ccccc1
[1]
  selectivity ratio: > 594

## C[C@H](Cn1cnc2c(N)ncnc21)OCP(=O)(O)OCCCSCCCCCCCCCCCOc1ccccc1.N
[16]
  Stability: 69%
[1]
  selectivity ratio: > 8060

## C[C@H](Cn1cnc2c(N)ncnc21)OCP(=O)(O)OCCCSCCCCCCCCCCCCC#CC(C)(C)C
[1]
  selectivity ratio: > 516

Reference: ChEMBL document CHEMBL6071194, “Building Metabolically Stable and Potent Anti-HIV Thioether-Lipid Analogues of Tenofovir Exalidex: A thorough Pharmacological Analysis” (J Med Chem, 2024)
